The source of these data is ChEMBL document CHEMBL5357072, “Structural Modification of Noscapine via Photoredox/Nickel Dual Catalysis for the Discovery of S-Phase Arresting Agents” (ACS Med Chem Lett, 2024).

Common to all, as to assay type: functional
Conditions in all cases: read-out: GI

In assay [1] the test system is NB-4. Put plainly: Antiproliferative activity against human NB4 cells assessed as cell growth inhibition at 10 uM incubated for 48 hrs by CCK8 assay relative to control. The essentials:
(§1)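 Single-concentration screen of six cancer cell lines. Cells were exposed to 10 μM compound and growth was measured by CCK-8 assay. Results are reported as inhibition rate at 10 μM.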

In assay [2] the test system is MOLM-13. Put plainly: Antiproliferative activity against human MOLM-13 cells assessed as cell growth inhibition at 10 uM incubated for 48 hrs by CCK8 assay relative to control. Summed up:
as §1

Assay [3] relates to JeKo-1. The experiment in a line: Antiproliferative activity against human JeKo-1 cells assessed as cell growth inhibition at 10 uM incubated for 48 hrs by CCK8 assay relative to control. The essentials:
as §1
(Tetrazolium assays rely on reduction of a dye to a coloured formazan, in cell work by metabolically active cells.)

Assay [4] deals with A549. The experiment in a line: Antiproliferative activity against human A549 cells assessed as cell growth inhibition at 10 uM incubated for 48 hrs by CCK8 assay relative to control. Summed up:
as §1

In assay [5] the test system is HeLa. Put plainly: Antiproliferative activity against human HeLa cells assessed as cell growth inhibition at 10 uM incubated for 48 hrs by CCK8 assay relative to control. Summed up: as §1
Assay [6] has as its system U-251. Put plainly: Antiproliferative activity against human U-251 cells assessed as cell growth inhibition at 10 uM incubated for 48 hrs by CCK8 assay relative to control. The essentials: as §1

Bounds are passed on as bounds.

As to `COc1ccc2c(c1OC)C(=O)O[C@@H]2[C@H]1c2c(c(CC3CCOCC3)c3c(c2OC)OCO3)CCN1C(=O)OC(C)(C)C`, the inhibition of growth at 10 µM was 4.77% in assay [1]; 48.4% in assay [2]; 20.4% in assay [3]; less than 5% in assay [4]; 23% in assay [5]; 13.2% in assay [6].

With `COc1ccc2c(c1OC)C(=O)O[C@@H]2[C@H]1c2c(c(CC3CN(C(=O)OC(C)(C)C)C3)c3c(c2OC)OCO3)CCN1C(=O)OC(C)(C)C`, the inhibition of growth at 10 µM in assay [1] was 63.1%; in assay [2] it was 59%; in assay [3] it was 48%; in assay [4], 10.6%; in assay [5] it was less than 5%; in assay [6] it was less than 5%.

As for `COc1ccc2c(c1OC)C(=O)O[C@@H]2[C@H]1c2c(c(CC3CCN3C(=O)OC(C)(C)C)c3c(c2OC)OCO3)CCN1C(=O)OC(C)(C)C` (some centres not stated), the inhibition of growth at 10 µM in assay [1] was 13.8%; in assay [2], 43.2%; in assay [3] it was 12.9%; in assay [4], less than 5%; in assay [5] it was less than 5%; in assay [6], less than 5%.

As for `COc1ccc2c(c1OC)C(=O)O[C@@H]2[C@H]1c2c(c(CCCc3ccccc3)c3c(c2OC)OCO3)CCN1C(=O)OC(C)(C)C`, the inhibition of growth at 10 µM is 25.1% in assay [1]; 63.2% in assay [2]; 13.7% in assay [3]; less than 5% in assay [4]; less than 5% in assay [5]; less than 5% in assay [6].

In the case of `COc1ccc2c(c1OC)C(=O)O[C@@H]2[C@H]1c2c(c(C3CCCC3)c3c(c2OC)OCO3)CCN1C(=O)OC(C)(C)C`, the inhibition of growth at 10 µM in assay [1] was 11.6%; in assay [2], 40%; in assay [3], 5.81%; in assay [4] it was less than 5%; in assay [5], less than 5%; in assay [6], less than 5%.

Consider `COc1ccc2c(c1OC)C(=O)O[C@@H]2[C@H]1c2c(c(C3CCCCC3)c3c(c2OC)OCO3)CCN1C(=O)OC(C)(C)C`, for which the inhibition of growth at 10 µM was 6.53% in assay [1]; 46.1% in assay [2]; less than 5% in assay [3]; less than 5% in assay [4]; less than 5% in assay [5]; less than 5% in assay [6].

Turning to `COc1ccc2c(c1OC)C(=O)O[C@@H]2[C@H]1c2c(c(CCCNC(=O)OC(C)(C)C)c3c(c2OC)OCO3)CCN1C(=O)OC(C)(C)C`, the inhibition of growth at 10 µM is 28.9% in assay [1]; 48.2% in assay [2]; 10.6% in assay [3]; less than 5% in assay [4]; less than 5% in assay [5]; less than 5% in assay [6].

Turning to `COc1ccc2c(c1OC)C(=O)O[C@@H]2[C@H]1c2c(c(C3CN(C(=O)OC(C)(C)C)C3)c3c(c2OC)OCO3)CCN1C(=O)OC(C)(C)C`, the inhibition of growth at 10 µM in assay [1] is 30.1%; in assay [2], 49.7%; in assay [3], 17.6%; in assay [4] it was less than 5%; in assay [5] it was less than 5%; in assay [6], less than 5%.

For the compound `COc1ccc2c(c1OC)C(=O)O[C@@H]2[C@H]1c2c(c(CC3CCCN3C(=O)OC(C)(C)C)c3c(c2OC)OCO3)CCN1C(=O)OC(C)(C)C` (some centres not stated), the inhibition of growth at 10 µM in assay [1] is 29.7%; in assay [2], 48.1%; in assay [3], 15.7%; in assay [4] it was less than 5%; in assay [5], 8.57%; in assay [6] it was less than 5%.

Regarding `COc1ccc2c(c1OC)C(=O)O[C@@H]2[C@H]1c2c(c(C3CCN(C(=O)OC(C)(C)C)C3)c3c(c2OC)OCO3)CCN1C(=O)OC(C)(C)C` (some centres not stated), the inhibition of growth at 10 µM is 22.1% in assay [1]; 54.8% in assay [2]; 14.9% in assay [3]; 17.7% in assay [4]; less than 5% in assay [5]; less than 5% in assay [6].

For the compound `COc1ccc2c(c1OC)C(=O)O[C@@H]2[C@H]1c2c(c(C3CCOC3)c3c(c2OC)OCO3)CCN1C(=O)OC(C)(C)C` (some centres not stated), the inhibition of growth at 10 µM in assay [1] was 23.3%; in assay [2] it was 43.6%; in assay [3] it was 20.8%; in assay [4], less than 5%; in assay [5], less than 5%; in assay [6], 32.1%.

Take `COc1ccc2c(c1OC)C(=O)O[C@@H]2[C@H]1c2c(c(CC3CCCCC3)c3c(c2OC)OCO3)CCN1C(=O)OC(C)(C)C`: the inhibition of growth at 10 µM in assay [1] was less than 5%; in assay [2], 29.3%; in assay [3], less than 5%; in assay [4] it was less than 5%; in assay [5], less than 5%; in assay [6], less than 5%.

Regarding `Nc1ccn([C@@H]2O[C@H](CO)[C@@H](O)C2(F)F)c(=O)n1` [GEMCITABINE], the inhibition of growth at 10 µM amounted to 95.7% in assay [1]; 74.1% in assay [2]; 65.2% in assay [3]; 62.3% in assay [4]; 61.4% in assay [5]; 69.7% in assay [6].

Consider `CCCCc1c2c(c(OC)c3c1OCO3)[C@H]([C@H]1OC(=O)c3c1ccc(OC)c3OC)N(C(=O)OC(C)(C)C)CC2`, for which the inhibition of growth at 10 µM in assay [1] was 10%; in assay [2] it was 48.6%; in assay [3], 11.4%; in assay [4], less than 5%; in assay [5], less than 5%; in assay [6], less than 5%.

As to `COc1ccc2c(c1OC)C(=O)O[C@@H]2[C@H]1c2c(c(CC3(F)CN(C(=O)OC(C)(C)C)C3)c3c(c2OC)OCO3)CCN1C(=O)OC(C)(C)C`, the inhibition of growth at 10 µM in assay [1] was 42.5%; in assay [2], 61.5%; in assay [3], 43.9%; in assay [4], less than 5%; in assay [5], 8.57%; in assay [6], less than 5%.

In the case of `COc1ccc2c(c1OC)C(=O)O[C@@H]2[C@H]1c2c(c(C3CC4CCC3C4)c3c(c2OC)OCO3)CCN1C(=O)OC(C)(C)C` (some centres not stated), the inhibition of growth at 10 µM in assay [1] is 15%; in assay [2], 48.6%; in assay [3], less than 5%; in assay [4] it was less than 5%; in assay [5], less than 5%; in assay [6], less than 5%.

On to `COc1ccc2c(c1OC)C(=O)O[C@@H]2[C@H]1c2c(c(C3COC3)c3c(c2OC)OCO3)CCN1C(=O)OC(C)(C)C`, for which the inhibition of growth at 10 µM in assay [1] is 9.21%; in assay [2] it was 11.7%; in assay [3], 13.3%; in assay [4], less than 5%; in assay [5] it was 14.9%; in assay [6], 12.3%.
